Data set [1] concerns Mus musculus. Kind of data set: Antiarthritic activity in type 2 collagen antibody/LPS induced Balb/c mouse assessed as reduction in disease burden at 5 mg/kg, iv followed by dosing repeat on day 6, 8, 11, 13 and 15 and measured until day 18. The data set is classed as functional, organism-based. In a few lines:
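CAIA in 7−8 week old female BALB/c mice on breeder chow. Induced with 1.75 mg of a 5-antibody anti-type II collagen cocktail iv on day 0, then 25 μg LPS ip on day 3. Dosed as single iv boluses in 10% (w/v) sulfobutyl ether−β-cyclodextrin/10 mM sodium citrate (pH 3.5); vehicle-treated group included.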

The subject of data set [2] is Mus musculus. The data set can be described thus: Antiarthritic activity in type 2 collagen antibody/LPS induced Balb/c mouse assessed as reduction in disease burden at 5 mg/kg, iv followed by dosing repeat on day 6, 8, 11, 13 and 15 and measured until day 18.
In data set [3] the test system is PBMC. The data set can be described thus: Cytotoxicity in human PBMC assessed as reduction in cell viability at 250 nM relative to control. It is filed as cell-based.
For data set [4], the target named is T1, Proteasome subunit beta type-9 (Homo sapiens) (UniProt P28065).
T1 sequence (whole entry): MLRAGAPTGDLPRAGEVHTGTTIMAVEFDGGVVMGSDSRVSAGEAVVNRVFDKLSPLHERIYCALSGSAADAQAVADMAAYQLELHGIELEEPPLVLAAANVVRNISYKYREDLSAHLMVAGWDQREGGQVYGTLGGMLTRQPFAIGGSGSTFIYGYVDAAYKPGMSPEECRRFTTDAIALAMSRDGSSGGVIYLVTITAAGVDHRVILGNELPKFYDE
The data set can be described thus: Inhibition of LMP2 in human PBMC at 250 nM by ELISA. In a few lines:
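Cryopreserved healthy-donor human PBMC in RPMI 1640 with 5% heat-inactivated FBS, exposed to compound (0.1% DMSO final) for 1 h at 37 °C, 5% CO2, then washed. Subunit-specific active-site occupancy read by ProCISE: biotinylated active-site probe binding, denaturation, streptavidin capture, subunit-specific antibody and HRP chemiluminescence. Signal normalized to protein and expressed relative to DMSO controls.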
In general terms: ELISA stands for enzyme-linked immunosorbent assay.

Data set [5] is described as follows: Selectivity ratio of IC50 for MECL1 in mouse A20 cells to IC50 for MECL1 in human MOLT4 cells. The data set is classed as cell-based.
The test system of data set [6] is PBMC. Kind of data set: Antiinflammatory activity in human PBMC assessed as reduction in anti-CD3/CD28 antibody-stimulated TNF-alpha expression at 250 nM preincubated for 1 hr followed by anti-CD3/CD28 antibody stimulation measured after 24 hrs in presence of KZR-504 by ELISA. The data set is classed as functional, cell-based. In a few lines:
(§1)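 Healthy-donor PBMC, thawed from cryopreservation, 250 000 cells/well in RPMI 1640/5% FBS. Pretreated 1 h at 37 °C with compound alone or combined (0.1% DMSO final), washed 4 times, then stimulated 24 h with anti-CD3 and anti-CD28 antibodies. TNFα and IFNγ in supernatants by electrochemiluminescent ELISA; expressed relative to DMSO-treated controls (n = 6).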

Data set [7] has as its target T2, Proteasome subunit beta type-10 (Homo sapiens) (UniProt P40306).
T2 sequence (whole entry): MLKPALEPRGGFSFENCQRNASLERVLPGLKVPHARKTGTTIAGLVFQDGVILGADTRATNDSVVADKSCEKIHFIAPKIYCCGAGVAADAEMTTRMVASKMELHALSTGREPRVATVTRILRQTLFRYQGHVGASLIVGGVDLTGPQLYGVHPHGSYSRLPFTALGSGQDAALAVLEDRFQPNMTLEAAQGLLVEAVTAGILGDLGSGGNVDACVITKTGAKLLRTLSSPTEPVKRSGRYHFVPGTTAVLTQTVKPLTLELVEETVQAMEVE
The note with it: at 250 nM.

Data set [8] relates to Mus musculus. Kind of data set: In vivo inhibition of LMP2 in Balb/c mouse splenocytes at 20 mg/kg, iv followed by dosing repeat on day 6, 8, 11, 13 and 15 and measured on 1 hr post last dose. It is filed as functional, organism-based. In a few lines:
(§2)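 BALB/c mice dosed iv bolus in 10% sulfobutyl ether−β-cyclodextrin/10 mM sodium citrate pH 3.5; tissues taken 1 h after administration. Splenocytes strained and red cells lysed; kidney frozen, then bead-homogenized. Hypotonic lysate (20 mM Tris pH 8, 5 mM EDTA) at 1 mg/mL (spleen) or 5 mg/mL (kidney) run in the ProCISE active-site ELISA. Background-subtracted, protein-normalized activity relative to vehicle animals; n = 3.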

Data set [9] deals with PBMC. Kind of data set: Antiinflammatory activity in human PBMC assessed as reduction in anti-CD3/CD28 antibody-stimulated IFN-gamma expression at 125 nM preincubated for 1 hr followed by anti-CD3/CD28 antibody stimulation measured after 24 hrs by ELISA. The data set is classed as functional, cell-based. An outline of the steps: as §1
Data set [10] relates to PBMC. Kind of data set: Antiinflammatory activity in human PBMC assessed as reduction in anti-CD3/CD28 antibody-stimulated TNF-alpha expression at 125 nM preincubated for 1 hr followed by anti-CD3/CD28 antibody stimulation measured after 24 hrs in presence of KZR-504 by ELISA. The data set is classed as functional, cell-based. An outline of the steps:
as §1

The species entered for data set [11] is Mus musculus. The data set can be described thus: Selectivity ratio of IC50 for proteosome beta 5 in mouse A20 cells to IC50 for LMP7 in mouse A20 cells. It is filed as cell-based. An outline of the steps:
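Mouse A20 B-cell lymphoma cell lysate (1 mg/mL, hypotonic 20 mM Tris pH 8, 5 mM EDTA) treated with serially diluted compound for 1 h at 25 °C. Then 5 μM biotinylated active-site probe for 2 h at 25 °C, guanidine denaturation and streptavidin bead capture. Subunit-specific antibody and HRP chemiluminescence, signal normalized to protein, IC50 from percent activity versus DMSO controls.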

Data set [12] deals with Mus musculus. The data set can be described thus: In vivo inhibition of proteosome beta 5 in Balb/c mouse kidney at 20 mg/kg, iv followed by dosing repeat on day 6, 8, 11, 13 and 15 and co-treated with 5 mg/kg, iv KZR-504 and measured on 1 hr post last dose. It is filed as functional, organism-based. An outline of the steps: as §2

Activity calls are given as the source filed them. No cut-off for these calls is given here.

`COc1ccc([C@@H](O)[C@H](NC(=O)[C@H](C)NC(=O)CN2CCOCC2)C(=O)N[C@@H](CC2=CCCC2)C(=O)[C@@]2(C)CO2)cc1` [ZETOMIPZOMIB]: the outcome in [1] and in [2] was Active.
As to `Cc1ccc(CC[C@H](NC(=O)[C@H](Cc2ccccc2)NC(=O)[C@H](CC(C)C)NC(=O)CN2CCCCCC2)C(=O)[C@@]2(C)CO2)cc1`, the Activity in data set [3] was found to be 30%. Further, the inhibition result in data set [4] and in data set [7] was “Active” throughout. In data set [5], the Ratio IC50 was 4. In addition, the outcome in data set [6] was inactive.
Regarding `COc1ccc(C[C@H](NC(=O)[C@@H](C)NC(=O)[C@H]2CC[C@H](O)CC2)C(=O)N[C@@H](CC2=CCCC2)C(=O)[C@@]2(C)CO2)cc1`, the inhibition result in data set [8] and in data set [12] was “Active” in each case. In addition, the outcome in data set [9] and in data set [10] was Active. Moreover, the Ratio IC50 in data set [11] was 7.

(Values after ChEMBL document CHEMBL4411269, “Required Immunoproteasome Subunit Inhibition Profile for Anti-Inflammatory Efficacy and Clinical Candidate KZR-616 ((2 S,3 R)- N-(( S)-3-(Cyclopent-1-en-1-yl)-1-(( R)-2-methyloxiran-2-yl)-1-oxopropan-2-yl)-3-hydroxy-3-(4-methoxyphenyl)-2-(( S)-2-(2-morpholinoacetamido)propanamido)propenamide)” (J Med Chem, 2018).)
